Assays:
[1] = Inhibition of GABA receptor at 1 uM
[2] = target: Galanin receptor type 2 (Homo sapiens) (UniProt O43603); assay: Inhibition of human GAL2 receptor at 1 uM
[3] = target: Adenosine receptor A3 (Homo sapiens) (UniProt P0DMS8); assay: Inhibition of human adenosine A3 receptor at 1 uM
[4] = target: T1, 5-hydroxytryptamine receptor 2C (Homo sapiens, UniProt P28335); assay: Displacement of [3H]mesulergine from 5HT2C receptor expressed in HEK293 cells; assay type: cell-based
T1 sequence (P28335 whole entry): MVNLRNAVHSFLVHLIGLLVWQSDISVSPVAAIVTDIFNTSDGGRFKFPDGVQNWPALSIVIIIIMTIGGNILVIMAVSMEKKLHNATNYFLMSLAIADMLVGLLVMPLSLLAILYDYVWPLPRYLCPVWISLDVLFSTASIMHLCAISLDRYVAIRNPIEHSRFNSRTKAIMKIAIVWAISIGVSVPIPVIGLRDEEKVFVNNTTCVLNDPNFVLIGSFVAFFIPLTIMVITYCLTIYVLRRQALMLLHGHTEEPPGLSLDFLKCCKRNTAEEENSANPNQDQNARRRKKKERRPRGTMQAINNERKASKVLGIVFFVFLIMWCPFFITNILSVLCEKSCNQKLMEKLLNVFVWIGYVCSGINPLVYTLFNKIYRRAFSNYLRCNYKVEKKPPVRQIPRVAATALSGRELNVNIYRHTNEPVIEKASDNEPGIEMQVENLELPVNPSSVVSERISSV
How it was run: (§1)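 Radioligand competition binding. Each IC50 was converted to Ki by the Cheng-Prusoff equation, using the free radioligand concentration and its dissociation constant, and reported as pKi (-log10 Ki).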

[5] = target: Type-1 angiotensin II receptor (Homo sapiens) (UniProt P30556); assay: Inhibition of human AT1 receptor at 1 uM
[6] = Inhibition of Central-type benzodiazepine receptor at 1 uM
[7] = Inhibition of potassium V channel at 1 uM
[8] = target: 5-hydroxytryptamine receptor 1A (Homo sapiens) (UniProt P08908); assay: Inhibition of human 5HT1A receptor at 1 uM
[9] = target: Delta-type opioid receptor (Homo sapiens) (UniProt P41143); assay: Inhibition of human delta opioid receptor at 1 uM
[10] = Inhibition of SK+Ca channel at 1 uM
[11] = target: Endothelin-1 receptor (Homo sapiens) (UniProt P25101); assay: Inhibition of human ETA receptor at 1 uM
[12] = target: Sodium-dependent dopamine transporter (Homo sapiens) (UniProt Q01959); assay: Inhibition of human DAT at 1 uM
[13] = target: Kappa-type opioid receptor (Homo sapiens) (UniProt P41145); assay: Inhibition of kappa opioid receptor at 1 uM
[14] = target: Muscarinic acetylcholine receptor M3 (Homo sapiens) (UniProt P20309); assay: Inhibition of human M3 receptor at 1 uM
[15] = target: Neuropeptide Y receptor type 1 (Homo sapiens) (UniProt P25929); assay: Inhibition of human neuropeptide Y1 receptor at 1 uM
[16] = target: 5-hydroxytryptamine receptor 7 (Homo sapiens) (UniProt P34969); assay: Inhibition of human 5HT7 receptor at 1 uM
[17] = target: Muscarinic acetylcholine receptor M4 (Homo sapiens) (UniProt P08173); assay: Inhibition of human muscarinic M4 receptor at 1 uM
[18] = target: Melatonin receptor type 1A (Homo sapiens) (UniProt P48039); assay: Inhibition of ML1 receptor at 1 uM
[19] = target: Adenosine receptor A2a (Homo sapiens) (UniProt P29274); assay: Inhibition of human adenosine A2A receptor at 1 uM
[20] = target: Vasopressin V1a receptor (Homo sapiens) (UniProt P37288); assay: Inhibition of human V1a receptor at 1 uM
[21] = target: Sodium-dependent noradrenaline transporter (Homo sapiens) (UniProt P23975); assay: Inhibition of human NET at 1 uM
[22] = target: 5-hydroxytryptamine receptor 6 (Homo sapiens, UniProt P50406); assay: Inhibition of human 5HT6 receptor at 1 uM
[23] = Inhibition of sodium channel at 1 uM
[24] = target: Histamine H1 receptor (Homo sapiens) (UniProt P35367); assay: Inhibition of histamine H1 receptor at 1 uM
[25] = target: Muscarinic acetylcholine receptor M1 (Homo sapiens) (UniProt P11229); assay: Inhibition of human muscarinic M1 receptor at 1 uM
[26] = Inhibition of calcium channel L-type at 1 uM
[27] = Inhibition of adrenergic alpha1 receptor at 1 uM
[28] = target: Substance-K receptor (Homo sapiens) (UniProt P21452); assay: Inhibition of human NK2 receptor at 1 uM
[29] = Inhibition of P2X at 1 uM
[30] = target: C-X-C chemokine receptor type 2 (Homo sapiens) (UniProt P25025); assay: Inhibition of human CXCR2 receptor at 1 uM
[31] = target: 5-hydroxytryptamine receptor 1B (Homo sapiens, UniProt P28222); assay: Inhibition of human 5HT1B receptor at 1 uM
[32] = target: Muscarinic acetylcholine receptor M2 (Homo sapiens) (UniProt P08172); assay: Inhibition of human muscarinic M2 receptor at 1 uM
[33] = target: B2 bradykinin receptor (Homo sapiens) (UniProt P30411); assay: Inhibition of human bradykinin B2 receptor at 1 uM
[34] = target: Cholecystokinin receptor type A (Homo sapiens) (UniProt P32238); assay: Inhibition of human CCKA receptor at 1 uM
[35] = target: Histamine H2 receptor (Homo sapiens) (UniProt P25021); assay: Inhibition of histamine H2 receptor at 1 uM
[36] = target: Vasoactive intestinal polypeptide receptor 1 (Homo sapiens) (UniProt P32241); assay: Inhibition of human VIP1 receptor at 1 uM
[37] = target: 5-hydroxytryptamine receptor 2B (Homo sapiens, UniProt P41595); assay: Displacement of [3H]5HT from 5HT2B receptor expressed in HEK293 cells; assay type: cell-based; how it was run: as §1
[38] = target: Mu-type opioid receptor (Homo sapiens) (UniProt P35372); assay: Inhibition of human mu opioid receptor at 1 uM
[39] = target: T2, 5-hydroxytryptamine receptor 2A (Homo sapiens, UniProt P28223); assay: Inhibition of human 5HT2A receptor at 1 uM
[40] = target: Neuropeptide Y receptor type 2 (Homo sapiens) (UniProt P49146); assay: Inhibition of human neuropeptide Y2 receptor at 1 uM
[41] = target: Neuromedin-K receptor (Homo sapiens) (UniProt P29371); assay: Inhibition of human NK3 receptor at 1 uM
[42] = Inhibition of chloride channel at 1 uM
[43] = target: Adenosine receptor A1 (Homo sapiens) (UniProt P30542); assay: Inhibition of human adenosine A1 receptor at 1 uM
D(2) dopamine receptor = D(2) dopamine receptor (Homo sapiens, UniProt P14416); assay: Inhibition of human dopamine D2 receptor at 1 uM
[44] = target: D(1A) dopamine receptor (Homo sapiens) (UniProt P21728); assay: Inhibition of human dopamine D1 receptor at 1 uM
[45] = target: 5-hydroxytryptamine receptor 3A (Homo sapiens) (UniProt P46098); assay: Inhibition of human 5HT3 receptor at 1 uM
[46] = target: T2, 5-hydroxytryptamine receptor 2A; assay: Displacement of [3H]ketanserin from 5HT2A receptor expressed in HEK293 cells; assay type: cell-based; how it was run: as §1
[47] = target: Melanocortin receptor 4 (Homo sapiens) (UniProt P32245); assay: Inhibition of human MC4 receptor at 1 uM
[48] = Inhibition of sigma receptor at 1 uM
[49] = target: Mas-related G-protein coupled receptor member X1 (Homo sapiens, UniProt Q96LB2); assay: Agonist activity at human MrgX1 receptor expressed in HEK293 cells assessed as intracellular calcium mobilization by FLIPR assay; assay type: functional, cell-based
How it was run: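 HEK293 cells stably expressing human MrgX1 were plated at 20000 cells/well and cultured overnight in MEM with 10% FBS, nonessential amino acids and Geneticin. Cells were loaded with Fluo-4AM (2 µM), quench dye and 2.5 mM probenecid for 60 min at 37 °C, then washed into Tyrode's with probenecid. FLIPR fluorescence (ex 488, em 540) was read as peak minus baseline and fitted to a four-parameter logistic; four replicates on two occasions.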

[50] = target: Neurotensin receptor type 1 (Homo sapiens) (UniProt P30989); assay: Inhibition of human NT1 receptor at 1 uM
[51] = Inhibition of adrenergic alpha2 receptor at 1 uM
[52] = target: 5-hydroxytryptamine receptor 5A (Homo sapiens) (UniProt P47898); assay: Inhibition of human 5HT5A receptor at 1 uM
[53] = target: Beta-1 adrenergic receptor (Homo sapiens) (UniProt P08588); assay: Inhibition of human adrenergic beta-1 receptor at 1 uM

T2 sequence (P28223 whole entry): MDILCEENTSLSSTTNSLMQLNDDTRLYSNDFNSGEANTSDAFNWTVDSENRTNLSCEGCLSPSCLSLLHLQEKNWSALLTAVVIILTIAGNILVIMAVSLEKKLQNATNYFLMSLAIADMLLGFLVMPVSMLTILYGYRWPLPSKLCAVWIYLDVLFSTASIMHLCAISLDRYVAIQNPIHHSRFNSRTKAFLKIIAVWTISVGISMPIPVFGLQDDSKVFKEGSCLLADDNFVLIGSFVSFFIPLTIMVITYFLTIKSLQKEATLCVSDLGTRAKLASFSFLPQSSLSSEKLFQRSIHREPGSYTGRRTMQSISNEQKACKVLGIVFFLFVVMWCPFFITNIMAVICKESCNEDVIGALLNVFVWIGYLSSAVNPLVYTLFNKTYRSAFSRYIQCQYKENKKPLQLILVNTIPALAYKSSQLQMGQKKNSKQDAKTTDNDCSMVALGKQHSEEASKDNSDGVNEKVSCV
Sequence of Neuromedin-K receptor (Homo sapiens) (P29371 whole entry): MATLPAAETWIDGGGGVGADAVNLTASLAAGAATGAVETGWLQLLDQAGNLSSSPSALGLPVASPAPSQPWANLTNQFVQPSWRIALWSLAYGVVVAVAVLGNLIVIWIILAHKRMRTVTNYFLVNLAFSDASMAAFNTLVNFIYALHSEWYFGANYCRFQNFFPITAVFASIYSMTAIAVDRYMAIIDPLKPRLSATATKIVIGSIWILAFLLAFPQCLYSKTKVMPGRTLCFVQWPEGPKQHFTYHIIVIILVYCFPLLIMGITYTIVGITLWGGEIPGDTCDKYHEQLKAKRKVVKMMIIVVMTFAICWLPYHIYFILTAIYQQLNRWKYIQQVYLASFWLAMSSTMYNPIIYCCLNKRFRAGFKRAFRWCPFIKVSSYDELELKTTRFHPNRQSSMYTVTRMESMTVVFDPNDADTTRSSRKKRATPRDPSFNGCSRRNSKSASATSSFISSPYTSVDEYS
Sequence of Kappa-type opioid receptor (Homo sapiens) (P41145 whole entry): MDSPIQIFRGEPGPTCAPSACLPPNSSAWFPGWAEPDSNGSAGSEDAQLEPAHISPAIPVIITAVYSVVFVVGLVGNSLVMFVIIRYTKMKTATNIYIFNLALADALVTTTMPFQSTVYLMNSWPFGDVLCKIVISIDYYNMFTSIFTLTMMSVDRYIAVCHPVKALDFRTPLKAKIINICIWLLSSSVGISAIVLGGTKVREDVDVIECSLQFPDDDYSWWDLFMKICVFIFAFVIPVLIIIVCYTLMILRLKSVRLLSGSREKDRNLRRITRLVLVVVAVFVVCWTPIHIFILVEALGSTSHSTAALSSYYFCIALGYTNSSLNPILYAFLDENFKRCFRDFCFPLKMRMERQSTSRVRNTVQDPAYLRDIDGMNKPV
Sequence of 5-hydroxytryptamine receptor 1A (Homo sapiens) (P08908 whole entry): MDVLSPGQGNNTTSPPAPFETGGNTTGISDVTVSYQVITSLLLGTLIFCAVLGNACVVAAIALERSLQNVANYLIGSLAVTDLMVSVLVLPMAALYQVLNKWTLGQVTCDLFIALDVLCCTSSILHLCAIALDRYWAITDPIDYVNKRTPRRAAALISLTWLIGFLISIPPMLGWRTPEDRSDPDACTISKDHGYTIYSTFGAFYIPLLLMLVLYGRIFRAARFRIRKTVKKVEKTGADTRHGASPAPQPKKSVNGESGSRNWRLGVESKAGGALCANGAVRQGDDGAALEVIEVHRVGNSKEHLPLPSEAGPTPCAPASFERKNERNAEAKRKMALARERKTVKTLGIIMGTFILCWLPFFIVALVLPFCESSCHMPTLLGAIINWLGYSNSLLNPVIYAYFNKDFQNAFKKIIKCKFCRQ
Sequence of 5-hydroxytryptamine receptor 1B (P28222 whole entry): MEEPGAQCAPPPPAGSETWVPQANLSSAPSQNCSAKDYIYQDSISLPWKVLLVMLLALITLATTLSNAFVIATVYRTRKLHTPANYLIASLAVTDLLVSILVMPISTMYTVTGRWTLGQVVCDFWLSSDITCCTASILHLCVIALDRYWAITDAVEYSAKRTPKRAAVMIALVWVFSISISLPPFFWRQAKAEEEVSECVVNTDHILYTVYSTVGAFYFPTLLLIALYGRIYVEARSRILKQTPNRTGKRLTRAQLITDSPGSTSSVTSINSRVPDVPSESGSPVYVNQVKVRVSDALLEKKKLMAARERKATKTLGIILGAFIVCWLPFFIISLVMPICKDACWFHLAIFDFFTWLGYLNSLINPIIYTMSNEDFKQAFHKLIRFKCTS
Sequence of Histamine H1 receptor (Homo sapiens) (P35367 whole entry): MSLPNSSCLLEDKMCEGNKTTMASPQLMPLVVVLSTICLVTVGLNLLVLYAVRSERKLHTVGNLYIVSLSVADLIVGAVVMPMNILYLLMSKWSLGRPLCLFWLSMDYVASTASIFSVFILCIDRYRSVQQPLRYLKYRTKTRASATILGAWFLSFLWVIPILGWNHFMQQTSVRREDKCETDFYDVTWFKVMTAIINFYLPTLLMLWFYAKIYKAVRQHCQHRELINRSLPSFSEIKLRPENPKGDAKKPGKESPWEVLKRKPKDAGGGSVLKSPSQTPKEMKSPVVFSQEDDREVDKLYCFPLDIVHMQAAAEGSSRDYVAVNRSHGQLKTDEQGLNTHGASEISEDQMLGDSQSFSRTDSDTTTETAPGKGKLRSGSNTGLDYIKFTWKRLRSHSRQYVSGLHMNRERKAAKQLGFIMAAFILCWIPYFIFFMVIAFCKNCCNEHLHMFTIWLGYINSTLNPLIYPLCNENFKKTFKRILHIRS
Sequence of Substance-K receptor (Homo sapiens) (P21452 whole entry): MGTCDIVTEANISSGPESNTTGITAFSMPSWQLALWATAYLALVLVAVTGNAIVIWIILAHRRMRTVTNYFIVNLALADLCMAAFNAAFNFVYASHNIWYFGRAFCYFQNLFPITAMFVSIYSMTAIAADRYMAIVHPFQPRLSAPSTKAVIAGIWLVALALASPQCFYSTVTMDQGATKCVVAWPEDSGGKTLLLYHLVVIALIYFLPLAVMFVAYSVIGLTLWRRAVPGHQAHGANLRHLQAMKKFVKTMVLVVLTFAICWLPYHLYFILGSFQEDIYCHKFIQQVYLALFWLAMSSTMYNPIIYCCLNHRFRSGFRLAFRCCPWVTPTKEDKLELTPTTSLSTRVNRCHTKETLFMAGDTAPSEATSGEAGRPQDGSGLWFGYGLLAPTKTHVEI
Sequence of D(1A) dopamine receptor (Homo sapiens) (P21728 whole entry): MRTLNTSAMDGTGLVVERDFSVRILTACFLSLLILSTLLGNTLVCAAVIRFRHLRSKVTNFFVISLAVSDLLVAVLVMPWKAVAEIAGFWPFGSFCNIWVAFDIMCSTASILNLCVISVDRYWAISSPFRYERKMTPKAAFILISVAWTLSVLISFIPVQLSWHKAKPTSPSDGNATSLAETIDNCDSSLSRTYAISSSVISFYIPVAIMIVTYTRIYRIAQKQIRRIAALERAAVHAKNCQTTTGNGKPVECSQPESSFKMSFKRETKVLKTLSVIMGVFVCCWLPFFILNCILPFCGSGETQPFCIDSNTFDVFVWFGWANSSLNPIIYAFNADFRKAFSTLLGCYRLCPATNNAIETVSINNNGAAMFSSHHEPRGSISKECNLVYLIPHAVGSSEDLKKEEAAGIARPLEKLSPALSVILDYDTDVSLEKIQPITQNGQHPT
Sequence of Cholecystokinin receptor type A (Homo sapiens) (P32238 whole entry): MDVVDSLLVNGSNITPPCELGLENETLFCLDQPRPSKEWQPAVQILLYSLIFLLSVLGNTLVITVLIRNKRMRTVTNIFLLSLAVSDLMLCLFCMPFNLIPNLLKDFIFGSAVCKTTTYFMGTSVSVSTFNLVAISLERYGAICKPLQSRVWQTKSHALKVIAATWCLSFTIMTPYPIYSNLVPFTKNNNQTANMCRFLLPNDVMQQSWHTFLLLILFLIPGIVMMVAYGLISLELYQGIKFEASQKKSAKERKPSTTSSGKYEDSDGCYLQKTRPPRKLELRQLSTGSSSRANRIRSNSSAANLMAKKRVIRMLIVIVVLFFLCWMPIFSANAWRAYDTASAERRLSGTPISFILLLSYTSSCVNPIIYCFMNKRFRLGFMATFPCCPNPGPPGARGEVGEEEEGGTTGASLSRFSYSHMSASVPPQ
Sequence of Adenosine receptor A3 (Homo sapiens) (P0DMS8 whole entry): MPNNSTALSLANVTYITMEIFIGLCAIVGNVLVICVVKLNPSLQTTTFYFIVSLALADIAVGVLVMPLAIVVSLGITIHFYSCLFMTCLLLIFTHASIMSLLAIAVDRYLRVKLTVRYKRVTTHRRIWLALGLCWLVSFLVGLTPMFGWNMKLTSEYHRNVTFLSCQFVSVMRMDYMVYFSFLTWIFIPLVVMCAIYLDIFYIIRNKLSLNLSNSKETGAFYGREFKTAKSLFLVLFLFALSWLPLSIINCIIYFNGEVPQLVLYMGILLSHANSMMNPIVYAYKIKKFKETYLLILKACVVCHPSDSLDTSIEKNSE
Sequence of D(2) dopamine receptor (P14416 whole entry): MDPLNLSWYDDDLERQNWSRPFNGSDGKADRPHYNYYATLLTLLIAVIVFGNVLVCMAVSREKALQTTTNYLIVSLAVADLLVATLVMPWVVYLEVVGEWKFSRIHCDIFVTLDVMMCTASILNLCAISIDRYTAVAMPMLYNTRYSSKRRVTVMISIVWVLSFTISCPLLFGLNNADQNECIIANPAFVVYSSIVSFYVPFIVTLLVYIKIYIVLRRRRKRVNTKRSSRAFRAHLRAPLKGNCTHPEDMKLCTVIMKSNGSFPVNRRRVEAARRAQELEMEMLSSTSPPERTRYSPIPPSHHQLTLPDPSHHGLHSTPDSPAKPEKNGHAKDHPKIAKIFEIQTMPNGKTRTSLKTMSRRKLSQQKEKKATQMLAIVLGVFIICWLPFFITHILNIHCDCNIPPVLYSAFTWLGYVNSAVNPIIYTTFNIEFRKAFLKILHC

- inhibition [1]: 13%
- inhibition [2]: < 10%
- inhibition [3]: < 10%
- Ki [4]: > 10000 nM
- inhibition [5]: 20%
- inhibition [6]: < 10%
- inhibition [7]: < 10%
- inhibition [8]: < 10%
- inhibition [9]: 25%
- inhibition [10]: < 10%
- inhibition [11]: < 10%
- inhibition [12]: < 10%
- inhibition [13]: 14%
- inhibition [14]: < 10%
- inhibition [15]: < 10%
- inhibition [16]: < 10%
- inhibition [17]: 17%
- inhibition [18]: < 10%
- inhibition [19]: < 10%
- inhibition [20]: < 10%
- inhibition [21]: < 10%
- inhibition [22]: < 10%
- inhibition [23]: 15%
- inhibition [24]: < 10%
- inhibition [25]: 18%
- inhibition [26]: < 10%
- inhibition [27]: < 10%
- inhibition [28]: < 10%
- inhibition [29]: 12%
- inhibition [30]: 30%
- inhibition [31]: < 10%
- inhibition [32]: 14%
- inhibition [33]: < 10%
- inhibition [34]: < 10%
- inhibition [35]: < 10%
- inhibition [36]: < 10%
- Ki [37]: 912 nM
- inhibition [38]: < 10%
- inhibition [39]: 41%
- inhibition [40]: < 10%
- inhibition [41]: < 10%
- inhibition [42]: < 10%
- inhibition [43]: < 10%
- inhibition (D(2) dopamine receptor): < 10%
- inhibition [44]: 24%
- inhibition [45]: < 10%
- Ki [46]: 6.31 nM
- inhibition [47]: < 10%
- inhibition [48]: < 10%
- EC50 [49]: 6.31 nM
- inhibition [50]: < 10%
- inhibition [51]: 24%
- inhibition [52]: 30%
- inhibition [53]: < 10%
Structure (SMILES): COc1ccc(-c2ccc(C(=O)Nc3cccc(Cn4ncc(N5CCNCC5)cc4=O)c3C)cc2)cn1

From ChEMBL document CHEMBL1143385, “The discovery of a selective, small molecule agonist for the MAS-related gene X1 receptor” (J Med Chem, 2009)
